Common to all, as to type: functional, cell-based
Assay [1] addresses Calcitonin gene-related peptide type 1 receptor (Homo sapiens) (UniProt Q16602). Description: Antagonist activity against human CGRP1 expressed in HEK293 cells assessed as inhibition of human alpha-CGRP-promoted cAMP production upto 100 uM. The procedure, abridged: (§1)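 HEK293 cells stably expressing CRLR, seeded at 5000 cells/well. Cells preincubated with peptide analogues for 15 min at 37 °C, then stimulated with 0.5 nM α-CGRP for 15 min at 37 °C. cAMP measured with a fluorescence-based kit. Peptides tested up to 100 µM. At least three independent experiments in triplicate, analysed by nonlinear curve fitting; mean ± SEM.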

The target is the same in assay [2]. Briefly: (§2) Antagonist activity against human CGRP1 expressed in HEK293 cells assessed as inhibition of human alpha-CGRP-promoted cAMP production. More on the design: concentration or dose not given beside the values. As to conditions: concentration not given here. The method in brief:
as §1

For assay [3], the target named is Calcitonin gene-related peptide type 1 receptor (Homo sapiens, UniProt O60894+Q16602). The description is as §2. The method in brief: as §1
Sequence of Calcitonin gene-related peptide type 1 receptor (Q16602 whole entry, one chain of several): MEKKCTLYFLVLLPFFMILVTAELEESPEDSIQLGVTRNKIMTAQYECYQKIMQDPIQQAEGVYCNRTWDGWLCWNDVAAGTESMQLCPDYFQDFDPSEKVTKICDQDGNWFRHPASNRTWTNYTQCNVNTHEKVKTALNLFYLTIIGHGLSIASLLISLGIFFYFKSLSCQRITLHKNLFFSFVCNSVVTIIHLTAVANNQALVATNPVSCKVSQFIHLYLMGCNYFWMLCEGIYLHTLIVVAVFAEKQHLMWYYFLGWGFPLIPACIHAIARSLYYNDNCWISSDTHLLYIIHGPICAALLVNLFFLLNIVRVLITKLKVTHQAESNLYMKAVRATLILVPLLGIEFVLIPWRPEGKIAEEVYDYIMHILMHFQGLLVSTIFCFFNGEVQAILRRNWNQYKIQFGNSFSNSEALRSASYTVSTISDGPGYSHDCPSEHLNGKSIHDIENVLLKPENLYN
Assay [4] has as its target Calcitonin gene-related peptide type 1 receptor (Homo sapiens) (UniProt Q16602). Briefly: Partial agonist activity at human CGRP1 expressed in HEK293 cells assessed by measuring cAMP production upto 1 uM. The method in brief:
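HEK293 cells stably expressing CRLR were exposed to CGRP27-37 analogues up to 1 µM without α-CGRP. cAMP production was measured with a fluorescence-based kit as the read-out.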

pIC50: −log10 of the molar value. Activity calls are given as the source filed them. The rule behind the calls is not given here. Where a SMILES comes first, the peptide text is derived from it.

Sequence of Calcitonin gene-related peptide type 1 receptor (Homo sapiens) (Q16602 whole entry): as the sequence (Q16602 whole entry, one chain of several) above

Regarding `CC(C)[C@H](NC(=O)[C@H](CC(=O)O)NC(=O)[C@@H](NC(=O)[C@@H]1CCCN1)[C@@H](C)O)C(=O)NCC(=O)N[C@H]1C[C@H]2CCC[C@@H](C(=O)N[C@@H](C)C(=O)N[C@@H](Cc3ccccc3)C(N)=O)N2C1=O`, in assay [1], the outcome was inactive.

In general, inhibition refers to the share of the control response that was lost under treatment. As a reminder, the pIC50 is the negative decadic logarithm of the IC50, by convention in mol/L. In the case of `CC(C)[C@H](NC(=O)[C@H](CC(=O)O)NC(=O)[C@@H](NC(=O)[C@@H]1CCCN1C(=O)[C@@H](NC(=O)N(N)Cc1ccccc1)C(C)C)[C@@H](C)O)C(=O)NCC(=O)N1CCC[C@H]1C(=O)N[C@@H](Cc1ccccc1)C(=O)N[C@@H](C)C(=O)N[C@@H](Cc1ccccc1)C(N)=O`, in assay [2], the inhibition worked out at 69%. For the same compound, the pIC50 in assay [3] is 6.23. In addition, the outcome in assay [4] was inactive. In the case of `CC(C)[C@H](NC(=O)[C@H](CC(=O)O)NC(=O)[C@@H](NC(=O)[C@@H]1CCCN1C(=O)[C@@H](NC(=O)[C@@H](N)Cc1ccccc1)C(C)C)[C@@H](C)O)C(=O)N[C@H]1C[C@H]2CCC[C@@H](C(=O)N[C@@H](Cc3ccccc3)C(=O)N[C@@H](C)C(=O)N[C@@H](Cc3ccccc3)C(N)=O)N2C1=O`, the result in assay [1] and in assay [4] was inactive. In the case of `CC(C)[C@H](NC(=O)N(CC(=O)O)NC(=O)[C@@H](NC(=O)[C@@H]1CCCN1)[C@@H](C)O)C(=O)NCC(=O)N1CCC[C@H]1C(=O)N[C@@H](Cc1ccccc1)C(=O)N[C@@H](C)C(=O)N[C@@H](Cc1ccccc1)C(N)=O` (HELM PEPTIDE1{P.T.[O=C(O)CN(N[*:1])C(=O)[*:2]].V.G.P.F.A.F.[am]}$$$$V2.0), the result in assay [1] was inactive. Same read-out and setting: in the case of `CC(C)[C@H](NC(=O)[C@H](CC(=O)O)NC(=O)[C@@H](NC(=O)[C@@H]1CCCN1)[C@@H](C)O)C(=O)NCC(=O)N1CCC[C@H]1C(=O)N[C@@H](Cc1ccccc1)C(=O)NN(C)C(=O)N[C@@H](Cc1ccccc1)C(N)=O` (HELM PEPTIDE1{P.T.D.V.G.P.F.[CN(N[*:1])C(=O)[*:2]].F.[am]}$$$$V2.0) it was “inactive”.

Turning to `CC(C)[C@H](NC(=O)[C@H](CC(=O)O)NC(=O)[C@@H](NC(=O)[C@@H]1CCCN1C(=O)[C@@H](NC(=O)[C@H](N)Cc1ccccc1)C(C)C)[C@@H](C)O)C(=O)NNC(=O)N1CCC[C@H]1C(=O)N[C@@H](Cc1ccccc1)C(=O)N[C@@H](C)C(=O)N[C@@H](Cc1ccccc1)C(N)=O`, in assay [2], the inhibition was found to be 70%. Further, in assay [4], the result was inactive. Turning to `CC(C)[C@H](NC(=O)[C@H](CC(=O)O)NC(=O)[C@@H](NC(=O)[C@@H]1CCCN1C(=O)[C@@H](NC(=O)[C@@H](N)Cc1ccccc1)C(C)C)[C@@H](C)O)C(=O)NNC(=O)N1CCC[C@H]1C(=O)N[C@@H](Cc1ccccc1)C(=O)N[C@@H](C)C(=O)N[C@@H](Cc1ccccc1)C(N)=O`, in assay [3], the pIC50 is 7.17. With `CC(C)[C@H](NC(=O)[C@H](CC(=O)O)NC(=O)[C@@H](NC(=O)[C@@H]1CCCN1C(=O)[C@@H](NC(=O)[C@@H](N)Cc1ccccc1)C(C)C)[C@@H](C)O)C(=O)NCC(=O)N[C@H]1CC[C@H]2CC[C@@H](C(=O)N[C@@H](C)C(=O)N[C@@H](Cc3ccccc3)C(N)=O)N2C1=O`, the result in assay [1] and in assay [4] was inactive.

Consider `CC(C)[C@H](NC(=O)[C@H](CC(=O)O)NC(=O)[C@@H](NC(=O)[C@@H]1CCCN1)[C@@H](C)O)C(=O)NCC(=O)N1CCCC1C(=O)N[C@@H](Cc1ccccc1)C(=O)N[C@H]1C[C@H]2C[C@@H](c3ccccc3)C[C@@H](C(N)=O)N2C1=O` (stereo not given in full) (HELM PEPTIDE1{P.T.D.V.G.[O=C(C1CCCN1[*:1])[*:2]].F.[NC(=O)[C@@H]1C[C@H](c2ccccc2)C[C@@H]2C[C@H](N[*:1])C(=O)N21]}$$$$V2.0), for which the outcome in assay [1] was inactive. Turning to `CC(C)[C@H](NC(=O)[C@H](CC(=O)O)NC(=O)[C@@H](NC(=O)[C@@H]1CCCN1C(=O)[C@@H](NC(=O)[C@H](N)Cc1ccccc1)C(C)C)[C@@H](C)O)C(=O)NCC(=O)N1CCC[C@H]1C(=O)N[C@@H](Cc1ccccc1)C(=O)NN(C)C(=O)N[C@@H](Cc1ccccc1)C(N)=O`, the inhibition in assay [2] worked out at 51%. The result in assay [4] was inactive. Take `CC(C)[C@H](NC(=O)[C@H](CC(=O)O)NC(=O)[C@@H](NC(=O)[C@@H]1CCCN1)[C@@H](C)O)C(=O)NCC(=O)N1CCCN1C(=O)N[C@@H](Cc1ccccc1)C(=O)N[C@@H](C)C(=O)N[C@@H](Cc1ccccc1)C(N)=O` (HELM PEPTIDE1{P.T.D.V.G.[O=C(N1CCCN1[*:1])[*:2]].F.A.F.[am]}$$$$V2.0): the inhibition in assay [2] was found to be 68%. For the same compound, the negative logarithm of the IC50 (pIC50) in assay [3] was 5.35. Take `CC(C)[C@H](NC(=O)[C@H](CC(=O)O)NC(=O)[C@@H](NC(=O)[C@@H]1CCCN1C(=O)[C@@H](NC(=O)[C@@H](N)Cc1ccccc1)C(C)C)[C@@H](C)O)C(=O)NCC(=O)N1CCC[C@H]1C(=O)N[C@@H](Cc1ccccc1)C(=O)NN(C)C(=O)N[C@@H](Cc1ccccc1)C(N)=O`: the pIC50 in assay [3] was 5.45.

In the case of `CC(C)[C@H](NC(=O)[C@H](CC(=O)O)NC(=O)[C@@H](NC(=O)[C@@H]1CCCN1C(=O)[C@@H](NC(=O)[C@@H](N)Cc1ccccc1)C(C)C)[C@@H](C)O)C(=O)NCC(=O)N1CCC[C@H]1C(=O)N[C@@H](Cc1ccccc1)C(=O)N[C@@H](C)C(=O)N[C@@H](Cc1ccccc1)C(N)=O`, the inhibition in assay [2] was 68%. Besides, the outcome in assay [4] was inactive.

With `CC(C)[C@H](NC(=O)[C@H](CC(=O)O)NC(=O)[C@@H](NC(=O)[C@@H]1CCCN1C(=O)[C@@H](NC(=O)[C@@H](N)Cc1ccccc1)C(C)C)[C@@H](C)O)C(=O)NCC(=O)N1CCC[C@@H]1C(=O)N[C@@H](Cc1ccccc1)C(=O)N[C@H]1C[C@H]2C[C@@H](c3ccccc3)C[C@@H](C(N)=O)N2C1=O`, the outcome in assay [1] and in assay [4] was inactive. Consider `CC(C)[C@H](NC(=O)[C@@H](N)Cc1ccccc1)C(=O)N1CCC[C@@H]1C(=O)N[C@H](C(=O)N[C@@H](CC(=O)O)C(=O)N[C@H]1C[C@H]2CCC[C@@H](C(=O)N3CCC[C@H]3C(=O)N[C@@H](Cc3ccccc3)C(=O)N[C@@H](C)C(=O)N[C@@H](Cc3ccccc3)C(N)=O)N2C1=O)[C@H](C)O`, for which the outcome in assay [1] and in assay [4] was inactive. With `CC(C)[C@H](NC(=O)[C@H](CC(=O)O)NC(=O)[C@@H](NC(=O)[C@@H]1CCCN1C(=O)[C@@H](NC(=O)[C@@H](N)Cc1ccccc1)C(C)C)[C@@H](C)O)C(=O)NCC(=O)N[C@H]1C[C@H]2CCC[C@@H](C(=O)N[C@@H](C)C(=O)N[C@@H](Cc3ccccc3)C(N)=O)N2C1=O`, the result in assay [1] and in assay [4] was inactive. As for `CC(C)[C@H](NC(=O)[C@H](CC(=O)O)NC(=O)[C@@H](NC(=O)C1CCCN1)[C@@H](C)O)C(=O)NCC(=O)N[C@H]1C[C@H]2C[C@@H](c3ccccc3)C[C@@H](C(=O)N[C@@H](C)C(=O)N[C@@H](Cc3ccccc3)C(N)=O)N2C1=O` (stereo not given in full), the result in assay [1] was inactive. `CC(C)[C@H](NC(=O)[C@H](CC(=O)O)NC(=O)[C@@H](NC(=O)C1CCCN1C(=O)[C@@H](NC(=O)[C@@H](N)Cc1ccccc1)C(C)C)[C@@H](C)O)C(=O)NCC(=O)N[C@H]1C[C@H]2C[C@@H](c3ccccc3)C[C@@H](C(=O)N[C@@H](C)C(=O)N[C@@H](Cc3ccccc3)C(N)=O)N2C1=O` (stereo not given in full): the result in assay [1] and in assay [4] was inactive. As to `CC(C)[C@H](NC(=O)[C@@H](N)Cc1ccccc1)C(=O)N1CCC[C@H]1C(=O)N[C@H](C(=O)N[C@H]1C[C@H]2CCC[C@@H](C(=O)NCC(=O)N3CCC[C@H]3C(=O)N[C@@H](Cc3ccccc3)C(=O)N[C@@H](C)C(=O)N[C@@H](Cc3ccccc3)C(N)=O)N2C1=O)[C@H](C)O`, the result in assay [1] and in assay [4] was inactive.

Regarding `C[C@H](NC(=O)[C@H](Cc1ccccc1)NC(=O)[C@@H]1CCCN1C(=O)CNC(=O)[C@@H]1CC[C@@H]2CC[C@H](NC(=O)[C@@H](NC(=O)[C@@H]3CCCN3)[C@H](C)O)C(=O)N21)C(=O)N[C@@H](Cc1ccccc1)C(N)=O`, the outcome in assay [1] was inactive. On the same count and under the same terms, in the case of `CC(C)[C@H](NC(=O)[C@H](CC(=O)O)NC(=O)[C@@H](NC(=O)[C@@H]1CCCN1)[C@@H](C)O)C(=O)NNC(=O)N1CCC[C@H]1C(=O)N[C@@H](Cc1ccccc1)C(=O)N[C@@H](C)C(=O)N[C@@H](Cc1ccccc1)C(N)=O` (HELM PEPTIDE1{P.T.D.V.[O=C(NN[*:1])[*:2]].P.F.A.F.[am]}$$$$V2.0) it was “inactive”. On the same count and under the same terms, in the case of `CC(C)[C@H](NC(=O)[C@H](CC(=O)O)NC(=O)[C@@H](NC(=O)[C@@H]1CCCN1)[C@@H](C)O)C(=O)NCC(=O)N1CCC[C@H]1C(=O)NN(Cc1ccccc1)C(=O)N[C@@H](C)C(=O)N[C@@H](Cc1ccccc1)C(N)=O` (HELM PEPTIDE1{P.T.D.V.G.P.[O=C(N(Cc1ccccc1)N[*:1])[*:2]].A.F.[am]}$$$$V2.0) it was “inactive”. H-PTDVGPFAF-NH2: in assay [2], the inhibition came out at 81%. The pIC50 in assay [3] is 6.11. As to `CC(C)[C@H](NC(=O)[C@H](CC(=O)O)NC(=O)[C@@H](NC(=O)[C@@H]1CCCN1C(=O)[C@@H](NC(=O)[C@@H](N)Cc1ccccc1)C(C)C)[C@@H](C)O)C(=O)NCC(=O)N1CCC[C@H]1C(=O)NN(Cc1ccccc1)C(=O)N[C@@H](C)C(=O)N[C@@H](Cc1ccccc1)C(N)=O`, the negative logarithm of the IC50 (pIC50) in assay [3] was 5.24. With `CC(C)[C@H](NC(=O)[C@H](CC(=O)O)NC(=O)[C@@H](NC(=O)[C@@H]1CCCN1C(=O)[C@@H](NC(=O)[C@H](N)Cc1ccccc1)C(C)C)[C@@H](C)O)C(=O)NCC(=O)N1CCC[C@H]1C(=O)NN(Cc1ccccc1)C(=O)N[C@@H](C)C(=O)N[C@@H](Cc1ccccc1)C(N)=O`, the inhibition in assay [2] came to 69%. The result in assay [4] was inactive.

(Values after ChEMBL document CHEMBL1142953, “Calcitonin gene-related peptide analogues with aza and indolizidinone amino acid residues reveal conformational requirements for antagonist activity at the human calcitonin gene-related peptide 1 receptor” (J Med Chem, 2007).)
